Molecules are shown by their SMILES. Activity calls are given as the source filed them. The calls are words filed in the database; no cut-off is given here.

Series [1] is described as follows: Cytotoxicity against human CEM cells expressing green fluorescent protein assessed as oncytotoxic concentration by MTT assay. Particulars: read-out: Activity. It counts as cell-based, CCRF-CEM. In a few lines: (§1)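 MTT cell viability assay in CEM-GFP cells. CC50 is the concentration reducing proliferation by 50%, n = 3. The non-cytotoxic concentration was chosen from these MTT results for the antiviral testing.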
Background: Tetrazolium dyes change colour on reduction, which living cells bring about.

Series [2] has as its system Human immunodeficiency virus 1. Kind of series: Antiviral activity against HIV1 NL4.3 infected in human CEM-GFP cells assessed as inhibition p24 antigen production at non cytotoxic concentration after 8 days by ELISA. It counts as functional. Put shortly:
(§2)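 CEM-GFP T cells carry a stably integrated LTR-driven GFP gene that is trans-activated by Tat on infection. Cells were infected with HIV-1 NL4.3 at MOI 0.05 and incubated with compound for up to 8 days post infection. Viral p24 was read by ELISA. Line 2 was tested at each compound's non-cytotoxic concentration. IC50 is 50% protection from virus, n = 3.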

In series [3] the test system is Human immunodeficiency virus 1. The experiment in a line: Antiviral activity against HIV1 NL4.3 infected in human CEM-GFP cells assessed as inhibition p24 antigen production after 8 days by ELISA. Particulars: Human immunodeficiency virus 1, NL4.3, CEM-GFP, 192 h. Type of series: functional, organism-based. Put shortly: as §2
Series [4] can be described thus: Cytotoxicity against human CEM cells expressing green fluorescent protein by MTT assay. It counts as cell-based, CCRF-CEM. Put shortly:
as §1

The nature of series [5]: Therapeutic index, ratio of CC50 for human CEM cells expressing green fluorescent protein to IC50 for HIV1 NL4.3. Type of series: cell-based, CCRF-CEM. Particulars: read-out: TI. Put shortly: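 Therapeutic index is CC50 (MTT proliferation in CEM-GFP cells, n = 3) divided by IC50 (p24 ELISA protection of HIV-1 NL4.3-infected CEM-GFP cells, n = 3).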

For the molecule `Cc1nc(C(=O)N2CCCCC2)cc2c1[nH]c1ccccc12`, in series [1], the MNTC amounted to 1.71 µM. Moreover, the inhibition entry in series [2] is “inactive”.
The matching figures for `COC(=O)c1cc2c3ccccc3n(Cc3ccccc3)c2c(C)n1`: 15.1 µM and “inactive”.
Take `Cc1cn([C@H]2C[C@H](N=[N+]=[N-])[C@@H](CO)O2)c(=O)[nH]c1=O` [ZIDOVUDINE]: the IC50 in series [3] came out at 1.04 µM. The molecule also displayed a CC50 in series [4] of 23 µM.
With `Cc1nc(C(=O)N2CCSCC2)cc2c3ccccc3n(Cc3ccc(F)cc3)c12`, in series [1], the MNTC is 23.8 µM. The inhibition entry in series [2] was “inactive”.
On to `CCCn1c2ccccc2c2cc(C(=O)OC)nc(C)c21`, for which the MNTC in series [1] turned out to be 3.54 µM. Besides, the inhibition result in series [2] was “inactive”.
Consider `COC(=O)C1Cc2c([nH]c3ccccc23)C(C)=N1` (centres undefined), for which the MNTC in series [1] is 18.6 µM. In addition, in series [2], the “inhibition (INH)” value is 17.26%.
As for `COC(=O)c1cc2c3ccccc3n3c(=O)ccc(n1)c23`, the MNTC in series [1] was 3.59 µM. Besides, the inhibition entry in series [2] is “inactive”.
The matching figures for `CCn1c2ccccc2c2cc(C(=O)OC)nc(C)c21`: 3.73 µM and “inactive”.
For `Cc1nc(C(=O)N2CCSCC2)cc2c3ccccc3n(Cc3ccccc3)c12`, in that order: 6.22 µM and “inactive”.
Consider `CCCCC1(C(=O)OC)Cc2c([nH]c3ccccc23)C(C)=N1` (centres undefined), for which the MNTC in series [1] is 8.39 µM. Further, in series [2], the “inhibition (INH)” value worked out at 12.17%.
For the molecule `Cc1nc(C(=O)N2CCOCC2)cc2c1[nH]c1ccccc12`, the MNTC in series [1] was determined as 27.1 µM. For the same molecule, the inhibition result in series [2] is “inactive”.
`CC1=NC(C(=O)O)Cc2c1[nH]c1ccccc21` (centres undefined): in series [1], the MNTC came out at 17.5 µM. The “inhibition (INH)” value in series [2] was 16.48%.
Consider `CCCCn1c2c(c3ccccc31)CC(CCCC)(C(=O)OC)N=C2C` (centres undefined), for which the MNTC in series [1] was determined as 14.1 µM. Moreover, the inhibition result in series [2] was “inactive”.
The matching figures for `CCCCn1c2ccccc2c2cc(C(=O)OC)nc(C)c21`: 1.69 µM and “inactive”.
On to `COC(=O)c1cc2c([nH]c3ccccc32)c(C)n1`, for which the MNTC in series [1] came out at 4.17 µM. Further, the “inhibition (INH)” value in series [2] was 21.3%.
For `CCCCn1c2ccccc2c2cc(C(=O)N3CCSCC3)nc(C)c21`, the MNTC in series [1] was found to be 1.36 µM. The inhibition entry in series [2] was “inactive”.
With `C#CCn1c2ccccc2c2cc(C(=O)N3CCSCC3)nc(C)c21`, the MNTC in series [1] was determined as 21.5 µM. In addition, in series [2], the inhibition result is “inactive”.
The matching figures for `CC(C)=CCn1c2ccccc2c2cc(C(=O)N3CCSCC3)nc(C)c21`: 19.8 µM and “inactive”.
The matching figures for `COC(=O)c1cc2c3ccccc3n(C)c2c(C)n1`: 19.7 µM and “inactive”.
Regarding `Cc1nc(C(=O)N2CCSCC2)cc2c1[nH]c1ccccc12`, in series [1], the MNTC was 1.61 µM. The “inhibition (INH)” value in series [2] is recorded as 16.9%.
As to `COC(=O)c1cc2c([nH]c3ccccc32)c(C=O)n1`, the IC50 in series [3] came to 2.9 µM. Further, in series [5], the selectivity ratio was determined as 7. Besides, in series [1], the MNTC worked out at 9.83 µM. Further, the midpoint of cytotoxicity in series [4], the CC50, lay at 20.3 µM.

Usually IC50 stands for the concentration needed to halve the response being measured. As a reminder, the CC50 is the concentration giving 50% cytotoxicity. Read a low CC50 as harm at low concentration.

For the origin of these results see ChEMBL document CHEMBL1208742, “Synthesis and evaluation of beta-carboline derivatives as inhibitors of human immunodeficiency virus” (Bioorg Med Chem Lett, 2010).
